From ChEMBL document CHEMBL4007402 (J Med Chem, 2017)

How the values were obtained:
CWR22R = experiment: Growth inhibition of human 22Rv1 cells after 72 hrs by CellTiter-Glo or CCK-8 assay; assay type: functional; conditions: 22Rv1, 72 h
[1] = molecular target: T1, Tyrosine-protein kinase JAK3 (Homo sapiens) (UniProt P52333); experiment: Inhibition of recombinant TEL-fused JAK3 (unknown origin) expressed in mouse BAF3 cells assessed as growth inhibition after 72 hrs by CellTiter-Glo or CCK-8 assay; assay type: cell-based
T1 sequence (whole entry): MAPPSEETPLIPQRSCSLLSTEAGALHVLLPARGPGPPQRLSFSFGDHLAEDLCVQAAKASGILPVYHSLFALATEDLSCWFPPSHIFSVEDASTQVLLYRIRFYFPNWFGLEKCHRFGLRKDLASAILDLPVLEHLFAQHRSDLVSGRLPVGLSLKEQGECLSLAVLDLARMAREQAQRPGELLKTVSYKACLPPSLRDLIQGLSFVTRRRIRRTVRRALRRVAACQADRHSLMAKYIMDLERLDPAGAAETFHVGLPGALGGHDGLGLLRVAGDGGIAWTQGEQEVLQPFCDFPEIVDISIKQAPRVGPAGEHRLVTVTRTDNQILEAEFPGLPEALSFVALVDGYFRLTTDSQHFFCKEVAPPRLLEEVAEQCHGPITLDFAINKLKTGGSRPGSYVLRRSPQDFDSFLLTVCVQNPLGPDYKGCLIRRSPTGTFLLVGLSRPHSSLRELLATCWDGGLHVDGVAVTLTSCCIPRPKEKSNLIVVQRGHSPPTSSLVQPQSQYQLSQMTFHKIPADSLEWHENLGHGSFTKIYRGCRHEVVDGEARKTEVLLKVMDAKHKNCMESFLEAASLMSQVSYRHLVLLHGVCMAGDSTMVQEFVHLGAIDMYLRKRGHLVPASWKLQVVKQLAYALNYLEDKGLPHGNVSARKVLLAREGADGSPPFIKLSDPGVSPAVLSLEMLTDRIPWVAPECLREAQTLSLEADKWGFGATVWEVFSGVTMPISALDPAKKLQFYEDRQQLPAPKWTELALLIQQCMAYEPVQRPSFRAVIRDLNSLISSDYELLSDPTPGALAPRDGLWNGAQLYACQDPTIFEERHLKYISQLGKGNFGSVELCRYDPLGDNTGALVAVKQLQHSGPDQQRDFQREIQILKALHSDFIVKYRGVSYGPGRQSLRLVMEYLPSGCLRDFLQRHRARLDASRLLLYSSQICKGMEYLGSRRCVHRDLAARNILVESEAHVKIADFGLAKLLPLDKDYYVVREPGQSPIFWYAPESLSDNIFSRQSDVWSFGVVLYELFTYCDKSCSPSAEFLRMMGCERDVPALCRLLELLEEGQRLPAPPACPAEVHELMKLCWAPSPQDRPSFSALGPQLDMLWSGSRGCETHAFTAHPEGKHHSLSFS
Method in brief: (§1)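 Isogenic murine BaF3 cells transformed with TEL-fused kinases, whose proliferation depends on the fused kinase, were used. Parental BaF3 cells served as the general selectivity counter-screen. The anti-proliferative read-out was reported as GI50.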

[2] = molecular target: Tyrosine-protein kinase ABL1 (Homo sapiens) (UniProt P00519); experiment: Inhibition of human nonphosphorylated ABL1 (229 to 512 amino acid residues) expressed in mammalian expression system assessed as remaining activity at 1 uM by KINOMEscan assay relative to control
Sequence of Tyrosine-protein kinase ABL1 (Homo sapiens) (P00519 whole entry, the tested form may be a part): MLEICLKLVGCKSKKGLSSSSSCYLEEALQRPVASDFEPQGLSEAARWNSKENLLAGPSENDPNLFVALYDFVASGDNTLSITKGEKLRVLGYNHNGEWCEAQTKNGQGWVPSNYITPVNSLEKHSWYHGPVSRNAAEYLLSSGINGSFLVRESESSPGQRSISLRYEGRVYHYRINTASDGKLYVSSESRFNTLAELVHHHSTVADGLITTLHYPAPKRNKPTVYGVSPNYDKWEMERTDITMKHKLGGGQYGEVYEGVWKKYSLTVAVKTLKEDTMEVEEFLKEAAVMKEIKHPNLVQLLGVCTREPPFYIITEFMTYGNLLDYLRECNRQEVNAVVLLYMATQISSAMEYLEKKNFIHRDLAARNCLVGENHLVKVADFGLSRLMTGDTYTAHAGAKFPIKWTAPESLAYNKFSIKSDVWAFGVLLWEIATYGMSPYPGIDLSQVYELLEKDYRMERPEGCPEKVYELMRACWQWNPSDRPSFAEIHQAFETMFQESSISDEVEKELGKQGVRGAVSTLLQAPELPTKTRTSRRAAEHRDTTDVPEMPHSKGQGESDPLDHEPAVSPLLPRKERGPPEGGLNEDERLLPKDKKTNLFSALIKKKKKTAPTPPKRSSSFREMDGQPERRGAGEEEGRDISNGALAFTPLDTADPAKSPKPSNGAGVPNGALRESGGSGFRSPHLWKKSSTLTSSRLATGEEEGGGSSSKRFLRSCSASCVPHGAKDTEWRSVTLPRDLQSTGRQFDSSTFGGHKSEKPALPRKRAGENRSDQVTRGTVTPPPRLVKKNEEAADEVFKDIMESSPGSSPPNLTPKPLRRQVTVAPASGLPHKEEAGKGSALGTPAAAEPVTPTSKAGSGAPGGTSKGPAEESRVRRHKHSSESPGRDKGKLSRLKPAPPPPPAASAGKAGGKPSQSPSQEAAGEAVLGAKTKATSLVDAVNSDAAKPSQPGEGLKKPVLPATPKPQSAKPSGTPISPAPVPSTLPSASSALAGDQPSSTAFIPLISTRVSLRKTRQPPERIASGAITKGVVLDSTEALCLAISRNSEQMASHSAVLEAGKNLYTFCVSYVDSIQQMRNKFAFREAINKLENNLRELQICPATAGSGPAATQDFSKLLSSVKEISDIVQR
Method in brief: (§2)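 KINOMEscan competition binding panel of 468 kinases, with the compound tested at 1 µM. Binding is expressed as percent of control relative to DMSO.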

[3] = molecular target: Tyrosine-protein kinase ABL1 (Homo sapiens) (UniProt P00519); experiment: Binding affinity to human phosphorylated ABL1 (229 to 512 amino acid residues) expressed in mammalian expression system assessed as percent control number at 1 uM by KINOMEscan assay; method in brief: as §2
[4] = Mean residence time (0 to t) in Sprague-Dawley rat at 10 mg/kg, po; assay type: ADME, organism-based; conditions: in vivo
Method in brief: (§3)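 Sprague Dawley rats given a single i.v. dose of 1 mg/kg or an oral dose of 10 mg/kg. Plasma AUC(0-t), AUC(0-∞), MRT(0-t), T1/2, Tmax and Cmax were derived and reported as mean±SD.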

[5] = AUC (0 to t) in Sprague-Dawley rat at 10 mg/kg, po up to 24 hrs; assay type: ADME, organism-based; design: time < 24 hr, dose 10 mg/kg, route oral; conditions: in vivo; method in brief: as §3
J82 = experiment: Growth inhibition of human J82 cells after 72 hrs by CellTiter-Glo or CCK-8 assay; assay type: functional; conditions: J82, 72 h
[6] = Half-life in Sprague-Dawley rat at 10 mg/kg, po; assay type: ADME, organism-based; conditions: in vivo; method in brief: as §3
[7] = Cmax in Sprague-Dawley rat at 1 mg/kg, iv up to 8 hrs; assay type: ADME, organism-based; design: dose 1 mg/kg, route intravenous; conditions: in vivo; method in brief: as §3
[8] = Tmax in Sprague-Dawley rat at 1 mg/kg, iv; assay type: ADME, organism-based; conditions: in vivo; method in brief: as §3
PC-3 = experiment: Growth inhibition of human PC3 cells after 72 hrs by CellTiter-Glo or CCK-8 assay; assay type: functional; conditions: PC-3, 72 h
[9] = molecular target: Epithelial discoidin domain-containing receptor 1 (Homo sapiens, UniProt Q08345); experiment: Binding affinity to human DDR1 (565 to 876 amino acid residues) expressed in bacterial expression system assessed as percent control number at 1 uM by KINOMEscan assay; method in brief: as §2
Sequence of Epithelial discoidin domain-containing receptor 1 (Q08345 whole entry, the tested form may be a part): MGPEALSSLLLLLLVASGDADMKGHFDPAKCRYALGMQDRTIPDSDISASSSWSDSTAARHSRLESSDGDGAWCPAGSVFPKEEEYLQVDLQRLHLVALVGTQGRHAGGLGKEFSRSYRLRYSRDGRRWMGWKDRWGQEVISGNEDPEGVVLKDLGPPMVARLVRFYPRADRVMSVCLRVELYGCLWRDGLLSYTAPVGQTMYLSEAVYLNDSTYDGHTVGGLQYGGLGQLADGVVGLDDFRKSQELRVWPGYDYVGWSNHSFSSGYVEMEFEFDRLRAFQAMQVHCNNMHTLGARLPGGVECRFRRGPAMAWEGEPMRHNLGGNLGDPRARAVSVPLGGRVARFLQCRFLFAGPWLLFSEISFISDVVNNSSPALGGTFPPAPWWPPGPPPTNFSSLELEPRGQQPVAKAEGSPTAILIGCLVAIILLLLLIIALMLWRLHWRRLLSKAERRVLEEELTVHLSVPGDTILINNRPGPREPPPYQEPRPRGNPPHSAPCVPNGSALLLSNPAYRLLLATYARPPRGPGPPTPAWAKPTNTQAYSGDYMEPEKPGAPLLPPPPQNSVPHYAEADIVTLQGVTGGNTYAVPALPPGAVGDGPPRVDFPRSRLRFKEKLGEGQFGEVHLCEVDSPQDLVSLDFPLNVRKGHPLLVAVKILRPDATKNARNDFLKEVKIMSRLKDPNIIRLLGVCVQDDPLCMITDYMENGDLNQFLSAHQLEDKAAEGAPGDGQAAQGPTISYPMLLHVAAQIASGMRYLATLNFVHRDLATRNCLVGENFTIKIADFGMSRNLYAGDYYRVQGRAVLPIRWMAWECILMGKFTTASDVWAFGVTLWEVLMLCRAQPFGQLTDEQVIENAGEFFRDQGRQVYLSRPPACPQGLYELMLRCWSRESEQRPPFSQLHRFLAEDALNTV

[10] = Growth inhibition of human bladder cancer cells after 72 hrs by CellTiter-Glo or CCK-8 assay; assay type: functional; conditions: Bladder cancer cell
[11] = Growth inhibition of mouse BAF3 cells after 72 hrs by CellTiter-Glo or CCK-8 assay; assay type: cell-based; method in brief: as §1
[12] = molecular target: Epidermal growth factor receptor (Homo sapiens) (UniProt P00533); experiment: Inhibition of recombinant TEL-fused EGFR (unknown origin) expressed in mouse BAF3 cells assessed as growth inhibition after 72 hrs by CellTiter-Glo or CCK-8 assay; assay type: cell-based; method in brief: as §1
Sequence of Epidermal growth factor receptor (Homo sapiens) (P00533 whole entry, the tested form may be a part): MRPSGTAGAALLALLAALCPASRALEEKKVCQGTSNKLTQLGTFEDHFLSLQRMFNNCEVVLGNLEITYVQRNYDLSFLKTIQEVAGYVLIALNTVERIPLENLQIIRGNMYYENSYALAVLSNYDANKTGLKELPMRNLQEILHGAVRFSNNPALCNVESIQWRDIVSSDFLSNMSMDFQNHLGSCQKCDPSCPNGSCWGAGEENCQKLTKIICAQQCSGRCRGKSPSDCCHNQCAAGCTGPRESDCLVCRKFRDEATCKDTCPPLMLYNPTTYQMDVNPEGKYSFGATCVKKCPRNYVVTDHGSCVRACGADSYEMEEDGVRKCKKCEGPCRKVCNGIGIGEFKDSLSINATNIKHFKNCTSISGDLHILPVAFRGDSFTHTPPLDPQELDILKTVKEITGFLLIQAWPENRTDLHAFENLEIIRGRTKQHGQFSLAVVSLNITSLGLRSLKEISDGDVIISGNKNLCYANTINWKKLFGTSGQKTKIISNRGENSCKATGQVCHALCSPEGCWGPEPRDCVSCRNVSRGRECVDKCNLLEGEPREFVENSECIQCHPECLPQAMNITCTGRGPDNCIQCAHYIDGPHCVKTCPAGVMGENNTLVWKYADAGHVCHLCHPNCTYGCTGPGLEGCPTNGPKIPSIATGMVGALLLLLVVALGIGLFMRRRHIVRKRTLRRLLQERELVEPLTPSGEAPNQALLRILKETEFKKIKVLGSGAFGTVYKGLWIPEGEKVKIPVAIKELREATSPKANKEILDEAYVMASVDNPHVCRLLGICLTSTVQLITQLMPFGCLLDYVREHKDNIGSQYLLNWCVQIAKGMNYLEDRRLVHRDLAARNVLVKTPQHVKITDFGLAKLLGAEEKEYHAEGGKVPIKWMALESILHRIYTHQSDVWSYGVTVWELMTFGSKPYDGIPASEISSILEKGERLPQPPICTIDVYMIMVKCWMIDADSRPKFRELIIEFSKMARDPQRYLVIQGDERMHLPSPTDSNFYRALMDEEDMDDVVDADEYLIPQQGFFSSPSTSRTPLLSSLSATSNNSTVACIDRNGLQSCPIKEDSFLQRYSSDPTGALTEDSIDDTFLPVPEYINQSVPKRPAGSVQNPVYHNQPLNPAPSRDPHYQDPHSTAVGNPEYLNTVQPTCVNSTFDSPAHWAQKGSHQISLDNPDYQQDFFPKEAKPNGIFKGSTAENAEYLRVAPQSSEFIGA

[13] = molecular target: Tyrosine-protein kinase ABL1 (Homo sapiens) (UniProt P00519); experiment: Inhibition of recombinant TEL-fused ABL (unknown origin) expressed in mouse BAF3 cells assessed as growth inhibition after 72 hrs by CellTiter-Glo or CCK-8 assay; assay type: cell-based; method in brief: as §1
EJ = experiment: Growth inhibition of human EJ cells after 72 hrs by CellTiter-Glo or CCK-8 assay; assay type: functional
769-P = experiment: Growth inhibition of human 769-P cells after 72 hrs by CellTiter-Glo or CCK-8 assay; assay type: functional
[14] = AUC (0 to infinity) in Sprague-Dawley rat at 1 mg/kg, iv up to 8 hrs; assay type: ADME, organism-based; design: dose 1 mg/kg, route intravenous, time infinity; conditions: in vivo; method in brief: as §3
[15] = AUC (0 to infinity) in Sprague-Dawley rat at 10 mg/kg, po up to 24 hrs; assay type: ADME, organism-based; design: dose 10 mg/kg, time infinity, route oral; conditions: in vivo; method in brief: as §3
A498 = experiment: Growth inhibition of human A498 cells after 72 hrs by CellTiter-Glo or CCK-8 assay; assay type: functional; conditions: A498, 72 h
[16] = Cmax in Sprague-Dawley rat at 10 mg/kg, po up to 24 hrs; assay type: ADME, organism-based; design: dose 10 mg/kg, route oral; conditions: in vivo; method in brief: as §3
[17] = Half-life in Sprague-Dawley rat at 1 mg/kg, iv; assay type: ADME, organism-based; conditions: in vivo; method in brief: as §3
[18] = molecular target: Mitogen-activated protein kinase 14 (Homo sapiens, UniProt Q16539); experiment: Inhibition of full-length recombinant human GST-tagged p38alpha expressed in Escherichia coli by Z'-LYTE assay
Sequence of Mitogen-activated protein kinase 14 (Q16539 whole entry, the tested form may be a part): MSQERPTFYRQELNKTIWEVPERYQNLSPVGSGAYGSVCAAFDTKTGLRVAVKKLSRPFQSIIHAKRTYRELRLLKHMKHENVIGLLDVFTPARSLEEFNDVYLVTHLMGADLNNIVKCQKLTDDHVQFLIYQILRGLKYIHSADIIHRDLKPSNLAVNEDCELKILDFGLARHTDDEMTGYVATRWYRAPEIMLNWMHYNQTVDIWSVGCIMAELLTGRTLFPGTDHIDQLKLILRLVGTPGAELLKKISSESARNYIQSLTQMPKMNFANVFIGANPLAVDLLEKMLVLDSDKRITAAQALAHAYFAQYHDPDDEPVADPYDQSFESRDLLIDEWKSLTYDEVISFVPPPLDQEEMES

[19] = molecular target: Platelet-derived growth factor receptor alpha (Homo sapiens) (UniProt P16234); experiment: Inhibition of recombinant TEL-fused PDGFR-alpha (unknown origin) expressed in mouse BAF3 cells assessed as growth inhibition after 72 hrs by CellTiter-Glo or CCK-8 assay; assay type: cell-based; method in brief: as §1
Sequence of Platelet-derived growth factor receptor alpha (Homo sapiens) (P16234 whole entry, the tested form may be a part): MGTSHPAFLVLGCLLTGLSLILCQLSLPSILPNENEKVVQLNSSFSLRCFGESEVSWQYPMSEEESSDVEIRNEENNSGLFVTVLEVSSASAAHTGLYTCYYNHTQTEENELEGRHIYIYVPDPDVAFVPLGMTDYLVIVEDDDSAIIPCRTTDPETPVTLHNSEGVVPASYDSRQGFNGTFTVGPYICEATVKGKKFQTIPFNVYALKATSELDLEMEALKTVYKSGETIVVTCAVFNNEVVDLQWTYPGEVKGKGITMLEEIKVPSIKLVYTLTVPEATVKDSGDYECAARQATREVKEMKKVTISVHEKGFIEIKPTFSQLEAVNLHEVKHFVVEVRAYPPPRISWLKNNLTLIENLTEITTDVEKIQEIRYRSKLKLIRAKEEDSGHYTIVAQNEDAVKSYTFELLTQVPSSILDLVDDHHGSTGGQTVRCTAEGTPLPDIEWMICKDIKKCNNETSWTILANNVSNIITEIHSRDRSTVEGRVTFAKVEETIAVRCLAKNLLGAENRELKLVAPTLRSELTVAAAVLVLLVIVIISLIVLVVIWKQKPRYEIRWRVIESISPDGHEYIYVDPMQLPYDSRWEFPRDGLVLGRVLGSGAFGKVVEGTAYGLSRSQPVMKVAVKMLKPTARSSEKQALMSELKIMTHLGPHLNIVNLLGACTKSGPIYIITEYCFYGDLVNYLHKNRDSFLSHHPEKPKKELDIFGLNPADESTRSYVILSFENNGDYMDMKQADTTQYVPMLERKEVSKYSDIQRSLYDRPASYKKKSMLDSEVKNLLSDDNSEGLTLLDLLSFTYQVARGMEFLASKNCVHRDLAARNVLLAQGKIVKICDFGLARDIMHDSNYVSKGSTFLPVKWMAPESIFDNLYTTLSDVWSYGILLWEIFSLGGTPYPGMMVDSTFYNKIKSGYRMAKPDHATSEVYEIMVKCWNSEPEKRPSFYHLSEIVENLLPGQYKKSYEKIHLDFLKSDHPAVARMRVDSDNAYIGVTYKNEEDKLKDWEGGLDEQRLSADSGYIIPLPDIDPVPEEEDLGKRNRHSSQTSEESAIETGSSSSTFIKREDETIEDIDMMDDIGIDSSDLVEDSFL

With `C=CC(=O)Nc1cc(Nc2ncc(C(=O)Nc3cc(NC(=O)c4cc(OC)c(OC)c(OC)c4)ccc3C)c(NC)n2)ccc1C` as the molecule, how does the GI50 (CWR22R) read?
The GI50 was 3.45 µM.

What about the GI50 [1] of the same molecule?
The GI50 was > 10 µM.

And the Activity [2]?
Its Activity is 0.7%.

And the Activity [3]?
The Activity was 6.5%.

And the MRT last [4]?
The MRT last was 2.76 h.

And the AUC(0-t) at 24 h [5]?
The AUC(0-t) at 24 h was 13.4 ng·h/mL.

And the GI50 (J82)?
Its GI50 is 5.78 µM.

And the half-life [6]?
The half-life was 6.11 h.

And the Cmax [7]?
Its Cmax is 13600 ng/mL.

And the Tmax [8]?
The Tmax was 1.02 min.

What about the GI50 (PC-3) of the same molecule?
Its GI50 is 3.45 µM.

What about the Activity [9] of the same molecule?
Its Activity is 0.05%.

What about the GI50 [10] of the same molecule?
The GI50 was 8.87 µM.

And the GI50 at 72 h [11]?
Its GI50 at 72 h is > 10 µM.

What about the GI50 [12] of the same molecule?
Its GI50 is > 10 µM.

What about the GI50 [13] of the same molecule?
The GI50 was 2.56 µM.

What about the GI50 (EJ) of the same molecule?
Its GI50 is > 10 µM.

And the GI50 (769-P)?
Its GI50 is > 10 µM.

What about the AUC(0-inf) [14] of the same molecule?
The AUC(0-inf) was 1390 ng·h/mL.

What about the AUC(0-inf) [15] of the same molecule?
Its AUC(0-inf) is 27.6 ng·h/mL.

And the GI50 (A498)?
Its GI50 is > 10 µM.

What about the Cmax [16] of the same molecule?
Its Cmax is 5.58 ng/mL.

And the half-life [17]?
The half-life was 0.8 h.

What about the IC50 [18] of the same molecule?
Its IC50 is 0.106 µM.

And the GI50 [19]?
The GI50 was 0.67 µM.
